For test [1], the system named is A549. In words: Induction of mitochondrial membrane potential loss in human A549 cells assessed as cells with depolarized mitochondria by measuring increase in J-monomer green fluorescence intensity at 0.4 uM incubated for 24 hrs by JC1 staining based fluorescence microscopic method (reference value: 1.5%). Type of test: functional.
Test [2] deals with HepG2. In words: Antiproliferative activity against human HepG2 cells assessed as inhibition of cell growth incubated for 48 hrs by MTT assay. Type of test: functional, cell-based. As to conditions: HepG2, 48 h. In a few lines: (§1)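 MTT read-out. Cells seeded at 5.0 × 10⁴ cells/ml and cultured 24 h, then exposed to the drug over a range of concentrations for 48 h, with matching DMSO as control. MTT (5 mg/ml) added for 4 h, supernatant removed, formazan dissolved in DMSO, OD read at 570 nm. Run in triplicate, mean ± SD (n = 3).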
For orientation: Tetrazolium dyes change colour on reduction, which living cells bring about.

Test [3] deals with A549. The experiment in a line: Induction of apoptosis in human A549 cells assessed as early apoptotic cells at 1.2 uM incubated for 48 hrs by Annexin V-FITC and PI staining based flow cytometric analysis (reference value: 0.5%). Type of test: functional. In a few lines:
(§2)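 A549 cells (4×10^5 per 6 cm dish) cultured 24 h, then treated 48 h with compound or DMSO. Cells gently harvested, washed twice in cold PBS, resuspended in binding buffer with Annexin V and PI, stained 15 min at room temperature in the dark, analysed by flow cytometry. Mean ± SD, n = 3.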
For orientation: A flow cytometer gives signals particle by particle.

Test [4] concerns MCF7. The experiment in a line: Antiproliferative activity against human MCF7 cells assessed as inhibition of cell growth incubated for 48 hrs by MTT assay. In kind it is functional, cell-based. The note with it: MCF7, 48 h. An outline of the steps: as §1
The test system of test [5] is A549. The experiment in a line: Induction of cell cycle arrest in human A549 cells assessed as accumulation at G1 phase at 0.2 uM incubated for 24 hrs by PI staining based flow cytometric analysis (reference value: 60.14%). In kind it is functional. An outline of the steps: (§3)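 A549 cells (4×10^5 per 6 cm dish) were grown 24 h, then exposed to compound (0.2, 0.4, 0.8 μM) or DMSO for 24 h. Cells fixed in 75% ethanol at −20 °C for at least 12 h, treated with RNase A at 37 °C for 30 min, then stained with PI for 15 min in the dark. Analysed by flow cytometry, mean ± SD, n = 3.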

In test [6] the test system is A549. The experiment in a line: Antiproliferative activity against human A549 cells assessed as inhibition of cell growth incubated for 48 hrs by MTT assay. Type of test: functional, cell-based. As to conditions: A549, 48 h. An outline of the steps:
as §1

The subject of test [7] is A549. The experiment in a line: Antiproliferative activity against human A549 cells assessed as inhibition of cell growth at 0.5 uM incubated for 48 hrs by MTT assay relative to control. In kind it is functional. The note with it: A549, 48 h, read-out: GI.
Test [8] addresses T1, Hsp90 co-chaperone Cdc37 (Homo sapiens) (UniProt Q16543).
T1 sequence (whole entry): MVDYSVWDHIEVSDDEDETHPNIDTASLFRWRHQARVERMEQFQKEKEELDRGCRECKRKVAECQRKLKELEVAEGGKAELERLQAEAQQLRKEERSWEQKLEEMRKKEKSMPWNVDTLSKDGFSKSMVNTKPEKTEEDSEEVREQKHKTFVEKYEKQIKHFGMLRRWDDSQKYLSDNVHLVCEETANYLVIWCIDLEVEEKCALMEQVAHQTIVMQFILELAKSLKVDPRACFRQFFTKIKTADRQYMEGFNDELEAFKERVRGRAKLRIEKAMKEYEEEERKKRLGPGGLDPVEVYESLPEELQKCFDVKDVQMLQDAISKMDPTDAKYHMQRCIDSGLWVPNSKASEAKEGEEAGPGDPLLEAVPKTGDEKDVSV
In words: Binding affinity to Cdc37 in human A549 cells assessed as inhibition of HSP90-Cdc37 interaction by measuring increase in cleaved caspase-3 protein level at 1.25 to 5 uM incubated for 12 hrs by Western blot analysis. In kind it is cell-based. An outline of the steps: (§4)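 A549 cells (5×10^5 per 6 cm dish) were allowed to settle 12 h, then treated with DMSO or compound at the indicated concentrations for 12 h. Lysates were adjusted to 3 mg/ml protein by BCA and resolved on 10% SDS-PAGE, then Western blotted. β-actin or Hsp90 served as the loading control. Three separate experiments, mean ± SD.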

The test system of test [9] is A549. The experiment in a line: Induction of apoptosis in human A549 cells assessed as late apoptotic cells at 1.2 uM incubated for 48 hrs by Annexin V-FITC and PI staining based flow cytometric analysis (reference value: 3.0%). Type of test: functional. An outline of the steps:
as §2

The subject of test [10] is A549. The experiment in a line: Induction of morphological apoptosis in human A549 cells assessed as increase in cells with nuclear fragmentation at 0.3 to 1.2 uM incubated for 48 hrs by Hoechst 33342 and PI staining based fluorescence microscopic method. Type of test: functional, cell-based. An outline of the steps:
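A549 cells (4×10^5 per 6 cm dish) were grown 24 h, then exposed to compound at the indicated concentrations or DMSO for 48 h. After PBS washes, cells were stained with Hoechst 33342 (10 µg/ml) plus PI for 5 min at room temperature in the dark and imaged by fluorescence microscopy for nuclear morphology.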

In test [11] the target is T1, Hsp90 co-chaperone Cdc37 (Homo sapiens). In words: Binding affinity to Cdc37 in human A549 cells assessed as inhibition of HSP90-Cdc37 interaction by measuring decrease in CDK4 protein level incubated for 12 hrs by Western blot analysis. In kind it is cell-based. An outline of the steps: as §4
For test [12] the target is unchanged. In words: Binding affinity to recombinant Cdc37 (unknown origin) assessed as inhibition of biotin labeled 3-[3-cyano-3-(4-fluorophenyl)prop-2-enoyl]oxypropyl(2R,4aS,6aR,6aS,14aS,14bR)-10-hydroxy-2,4a,6a,6a,9,14a-hexamethyl-11-oxo-1,3,4,5,6,13,14,14b-octahydropicene-2-carboxylate binding to enzyme at 0.25 to 0.5 uM incubated with compound for 2 hrs before or after incubation with biotin labeled 3-[3-cyano-3-(4-fluorophenyl)prop-2-enoyl]oxypropyl(2R,4aS,6aR,6aS,14aS,14bR)-10-hydroxy-2,4a,6a,6a,9,14a-hexamethyl-11-oxo-1,3,4,5,6,13,14,14b-octahydropicene-2-carboxylate for 2 hrs by pull down assay based immunoblot analysis. In a few lines:
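Recombinant Cdc37 ([…]) incubated with varying compound concentrations for 2 h, either before or after a 2 h incubation with biotinylated probe (0.5 μM) at 10 °C. Biotin alone served as control. Probe-bound protein captured on streptavidin beads, and input and bound fractions immunoblotted.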
On the technique in general: In western blotting, separated proteins are transferred to a membrane and probed.

For test [13] the target is unchanged. The experiment in a line: Binding affinity to Cdc37 in human A549 cells assessed as inhibition of HSP90-Cdc37 interaction by measuring decrease in Bcl2 protein level at 1.25 to 5 uM incubated for 12 hrs by Western blot analysis. In kind it is cell-based. An outline of the steps:
as §4

Test [14] deals with A549. In words: Induction of mitochondrial membrane potential loss in human A549 cells assessed as cells with hyperpolarized mitochondria by measuring decrease in J-aggregates red fluorescence intensity at 0.4 uM incubated for 24 hrs by JC1 staining based fluorescence microscopic method (reference value: 98.4%). In kind it is functional. Also on record: scale not given: the % may be the effect or the level left.

Test [15] concerns the target T1, Hsp90 co-chaperone Cdc37 (Homo sapiens). The experiment in a line: Binding affinity to Cdc37 in human A549 cells assessed as inhibition of HSP90-Cdc37 interaction by measuring decrease in Akt phosphorylation level incubated for 12 hrs by Western blot analysis. Type of test: cell-based. In a few lines: as §4
Test [16] relates to A549. The experiment in a line: Induction of cell cycle arrest in human A549 cells assessed as accumulation at G2 phase at 0.8 uM incubated for 24 hrs by PI staining based flow cytometric analysis (reference value: 19.37%). In kind it is functional. In a few lines: as §3
Test [17] has as its system A549. The experiment in a line: Induction of cell cycle arrest in human A549 cells assessed as accumulation at G1 phase at 0.4 uM incubated for 24 hrs by PI staining based flow cytometric analysis (reference value: 60.14%). In kind it is functional. In a few lines:
as §3

Test [18] has as its system A549. In words: Induction of mitochondrial membrane potential loss in human A549 cells assessed as cells with hyperpolarized mitochondria by measuring decrease in J-aggregates red fluorescence intensity at 0.2 uM incubated for 24 hrs by JC1 staining based fluorescence microscopic method (reference value: 98.4%). In kind it is functional. Also on record: scale not given: the % may be the effect or the level left.

Calls of active or inactive are those of the source. The calls are words filed in the database; no cut-off is given here.

Regarding `CC1=C(O)C(=O)C=C2C1=CC=C1[C@@]2(C)CC[C@@]2(C)[C@@H]3C[C@](C)(C(=O)OCCCOC(=O)/C=C(\C#N)c4ccc(F)cc4)CC[C@]3(C)CC[C@]12C`, the Activity was found to be 18.7% in test [1]; 7.4% in test [3]; 64.36% in test [5]; 25.2% in [9]; 80% in [14]; 15.55% in test [16]. The figures for the Activity in test [17] and in test [18] were 67.51% and 84.2%, respectively. For the same molecule, the IC50 (in general, the concentration at which inhibition is half-maximal) in test [2] stood at 0.94 µM; in test [4], 0.64 µM; in test [6] it was 0.41 µM. Further, the inhibition of growth at 0.5 µM in test [7] is 65.1%. In addition, the inhibition result in test [8] and in [13] was “Active” each time. The result in test [10] and in test [12] was Active. The inhibition entry in test [11] and in test [15] was “Dose-dependent effect” each time.

For the origin of these results see ChEMBL document CHEMBL4376838, “Discovery of Novel Celastrol Derivatives as Hsp90-Cdc37 Interaction Disruptors with Antitumor Activity” (J Med Chem, 2019).
